# Reference: ChEMBL document CHEMBL4308843, “Identification of ABX-1431, a Selective Inhibitor of Monoacylglycerol Lipase and Clinical Candidate for Treatment of Neurological Disorders” (J Med Chem, 2018)
# The source made the active and inactive calls. The rule behind the calls is not given here.
# Tests used:
# [1] = molecular target: T1, Monoglyceride lipase (Mus musculus) (UniProt O35678); experiment: Inhibition of MGLL in mouse brain membrane homogenates at 0.001 to 10 uM preincubated for 30 mins followed by FP-Rh addition after 30 mins by gel-based ABPP assay; assay type: cell membranes
# T1 sequence (whole entry): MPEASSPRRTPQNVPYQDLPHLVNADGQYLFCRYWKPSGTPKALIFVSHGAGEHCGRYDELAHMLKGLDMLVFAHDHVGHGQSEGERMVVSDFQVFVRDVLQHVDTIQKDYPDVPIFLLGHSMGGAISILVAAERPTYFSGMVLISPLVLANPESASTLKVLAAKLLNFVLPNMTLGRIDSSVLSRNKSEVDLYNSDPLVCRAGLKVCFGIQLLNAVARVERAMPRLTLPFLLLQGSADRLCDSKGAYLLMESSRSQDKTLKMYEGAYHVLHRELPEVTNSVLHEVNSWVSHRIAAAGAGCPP
# Outline: (§1)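 Brain membrane homogenates (1 mg/mL protein) were preincubated with 0.001-10 µM inhibitor or DMSO for 30 min at 37°C, then labelled with 1 µM FP-Rh for 30 min at 25°C. Reactions were quenched in SDS-PAGE loading buffer, run on 10% gels and scanned in-gel. MGLL band intensities were normalised to DMSO (100%).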
# Canis lupus familiaris = species: Canis lupus familiaris; experiment: Inhibition of MGLL in dog brain membrane homogenates at 0.001 to 10 uM preincubated for 30 mins followed by FP-Rh addition after 30 mins by gel-based ABPP assay; assay type: cell membranes; outline: as §1
# [2] = Oral bioavailability in Sprague-Dawley rat at 5 mg/kg by LC-MS analysis; assay type: ADME, organism-based; details: in vivo
# Outline: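 Rats (n = 3 per route) were dosed at 1 mg/kg iv (70% PEG400 in HPBCD/saline) or 5 mg/kg po (70% PEG400 in 0.5% CMC/saline), fasted overnight to 4 h post-dose. Jugular-catheter blood (~100 µL) was sampled to 24 h into 400 µL acetonitrile to stop esterases. Samples were quantified by HPLC-MS/MS, with noncompartmental analysis.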
# [3] = Tmax in Beagle dog at 1 mg/kg, iv or 1 mg/kg, po by LC-MS analysis; assay type: ADME, organism-based, Canis lupus familiaris; details: in vivo
# Outline: (§2)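 Male beagle dogs (n = 3 per route), 10–12 months old, were dosed at 1 mg/kg iv or po in PEG400/ethanol/PBS (7/2/1), fasted overnight to 2 h post-dose. Peripheral venous blood was sampled to 24 h into K2EDTA and plasma frozen at −80 °C. Plasma was quantified by HPLC-MS/MS, with noncompartmental analysis.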
# [4] = Clearance in Beagle dog at 1 mg/kg, iv or 1 mg/kg, po by LC-MS analysis; assay type: ADME, organism-based, Canis lupus familiaris; details: in vivo; outline: as §2
# [5] = Volume of distribution at steady state in Beagle dog at 1 mg/kg, iv or 1 mg/kg, po by LC-MS analysis; assay type: ADME, organism-based, Canis lupus familiaris; details: in vivo, read-out: Vdss; outline: as §2
# [6] = Oral bioavailability in Beagle dog at 1 mg/kg by LC-MS analysis; assay type: ADME, organism-based, Canis lupus familiaris; details: in vivo; outline: as §2
# hERG (KCNH2) = hERG (KCNH2) (Homo sapiens, UniProt Q12809); experiment: Inhibition of human ERG
# Mus musculus [7] = experiment: In vivo inhibition of MGLL in po dosed ICR mouse brain measured 4 hrs post dose in presence of FP-Rh probe by gel-based ABPP assay; assay type: functional
# Outline: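 Male ICR mice, 6–12 weeks old, single oral gavage 0.5–32 mg/kg in PEG400:ethanol:PBS (7/2/1), 5 mL/kg, n = 3. Killed at 4 h; one brain hemisphere for gel-based ABPP with FP-Rh (MGLL band quantified), the other for 2-AG by LC-MS/MS.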
# Mus musculus [8] = experiment: In vivo inhibition of CES1c in po dosed ICR mouse brain measured 4 hrs post dose in presence of FP-Rh probe by gel-based ABPP assay; assay type: functional
# Outline: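 Male ICR mice, 6–12 weeks old, given single oral doses (0.5–32 mg/kg, n = 3) in PEG400:ethanol:PBS (7/2/1 v/v/v) at 5 mL/kg. Brains were removed 4 h later and one hemisphere processed for gel-based ABPP. Proteome was labeled with FP-Rh (1 µM, 30 min) and read by in-gel fluorescence relative to vehicle.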
# Mus musculus [9] = experiment: In vivo inhibition of ABHD6 in ICR mouse brain at 25 mg/kg, po measured at 4 hrs post dose in presence of FP-Rh probe by gel-based ABPP assay; assay type: functional, organism-based
# Rattus norvegicus [10] = experiment: In vivo inhibition of MGLL in po dosed Sprague-Dawley rat brain assessed as increase in 2-AG measured at 4 hrs post dose by LC-MS/MS analysis; assay type: functional, organism-based
# Outline: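 Male Sprague Dawley rats, 6–12 weeks old, single oral doses 0.03–10 mg/kg in 0.5% methylcellulose, 5 mL/kg. Killed 4 h post-dose; forebrain section (~100–200 mg) from one hemisphere analysed for 2-AG by LC-MS/MS.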
# Rattus norvegicus [11] = experiment: Antinociceptive activity in Sprague-Dawley rat assessed as reduction in formalin-evoked paw licking duration at 3 mg/kg, po administered 4 hrs prior to formalin challenge and measured between 0 to 15 mins post formalin challenge; assay type: functional, organism-based
# Rattus norvegicus [12] = experiment: Antinociceptive activity in Sprague-Dawley rat assessed as reduction in formalin-evoked paw licking duration at 3 mg/kg, po administered 4 hrs prior to formalin challenge and measured between 10 to 30 mins post formalin challenge; assay type: functional, organism-based
# [13] = molecular target: ATP-dependent translocase ABCB1 (Homo sapiens, UniProt P08183); experiment: Inhibition of P-gp (unknown origin) at 10 uM; assay type: ADME
# [14] = molecular target: T2, Solute carrier family 22 member 2 (Homo sapiens, UniProt O15244); experiment: Inhibition of OCT2 (unknown origin) at 10 uM; assay type: ADME
# T2 sequence (O15244 whole entry): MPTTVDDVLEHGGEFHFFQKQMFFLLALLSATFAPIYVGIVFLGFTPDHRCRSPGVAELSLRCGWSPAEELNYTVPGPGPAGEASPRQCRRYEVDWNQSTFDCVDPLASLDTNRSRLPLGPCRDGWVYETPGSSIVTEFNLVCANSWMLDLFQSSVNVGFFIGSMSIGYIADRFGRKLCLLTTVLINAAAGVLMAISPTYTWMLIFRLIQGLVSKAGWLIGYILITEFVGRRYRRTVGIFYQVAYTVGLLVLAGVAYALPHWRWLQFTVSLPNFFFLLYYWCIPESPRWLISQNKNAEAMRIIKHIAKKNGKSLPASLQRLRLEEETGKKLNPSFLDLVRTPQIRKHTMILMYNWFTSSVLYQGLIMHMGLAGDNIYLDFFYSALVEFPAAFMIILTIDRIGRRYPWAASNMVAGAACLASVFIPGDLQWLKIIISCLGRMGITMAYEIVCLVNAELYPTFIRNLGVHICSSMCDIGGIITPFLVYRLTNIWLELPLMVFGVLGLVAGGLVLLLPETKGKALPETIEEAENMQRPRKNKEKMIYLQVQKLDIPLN
# [15] = Cmax in Beagle dog at 1 mg/kg, po by LC-MS analysis; details: in vivo
# ATP-dependent translocase ABCB1, sequence (P08183 whole entry): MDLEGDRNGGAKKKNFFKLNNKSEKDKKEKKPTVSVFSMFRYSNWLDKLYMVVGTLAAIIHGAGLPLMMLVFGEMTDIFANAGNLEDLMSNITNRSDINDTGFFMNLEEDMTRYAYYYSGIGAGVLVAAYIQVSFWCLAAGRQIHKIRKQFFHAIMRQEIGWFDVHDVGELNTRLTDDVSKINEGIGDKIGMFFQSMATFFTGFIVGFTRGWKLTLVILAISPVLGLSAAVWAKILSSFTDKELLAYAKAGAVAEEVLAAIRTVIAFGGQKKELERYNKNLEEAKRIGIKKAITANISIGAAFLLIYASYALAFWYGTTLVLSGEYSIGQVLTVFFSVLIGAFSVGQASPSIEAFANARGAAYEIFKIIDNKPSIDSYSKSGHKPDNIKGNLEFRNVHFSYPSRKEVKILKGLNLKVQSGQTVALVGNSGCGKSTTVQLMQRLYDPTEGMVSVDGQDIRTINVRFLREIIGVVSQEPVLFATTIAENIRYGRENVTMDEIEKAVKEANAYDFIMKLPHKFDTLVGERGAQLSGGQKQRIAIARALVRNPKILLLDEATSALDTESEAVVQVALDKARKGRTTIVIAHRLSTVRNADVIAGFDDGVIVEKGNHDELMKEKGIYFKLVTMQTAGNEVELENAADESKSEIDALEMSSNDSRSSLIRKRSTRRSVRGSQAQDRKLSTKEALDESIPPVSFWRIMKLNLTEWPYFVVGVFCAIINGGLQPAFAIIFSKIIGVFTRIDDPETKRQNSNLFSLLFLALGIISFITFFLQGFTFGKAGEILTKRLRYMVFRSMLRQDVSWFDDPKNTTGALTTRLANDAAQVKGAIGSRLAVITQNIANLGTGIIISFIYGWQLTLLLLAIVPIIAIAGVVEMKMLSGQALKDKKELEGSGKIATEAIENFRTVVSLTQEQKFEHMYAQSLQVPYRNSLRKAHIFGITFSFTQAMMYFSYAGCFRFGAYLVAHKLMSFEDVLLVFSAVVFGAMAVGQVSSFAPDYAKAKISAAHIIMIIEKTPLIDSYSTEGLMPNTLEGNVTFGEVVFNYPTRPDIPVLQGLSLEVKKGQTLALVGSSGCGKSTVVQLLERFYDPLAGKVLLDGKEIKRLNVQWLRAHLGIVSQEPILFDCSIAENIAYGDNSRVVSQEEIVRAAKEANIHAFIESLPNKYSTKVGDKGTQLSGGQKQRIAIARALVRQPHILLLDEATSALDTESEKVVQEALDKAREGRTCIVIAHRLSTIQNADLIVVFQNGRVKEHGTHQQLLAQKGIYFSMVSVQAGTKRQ
# hERG (KCNH2), sequence (Q12809 whole entry): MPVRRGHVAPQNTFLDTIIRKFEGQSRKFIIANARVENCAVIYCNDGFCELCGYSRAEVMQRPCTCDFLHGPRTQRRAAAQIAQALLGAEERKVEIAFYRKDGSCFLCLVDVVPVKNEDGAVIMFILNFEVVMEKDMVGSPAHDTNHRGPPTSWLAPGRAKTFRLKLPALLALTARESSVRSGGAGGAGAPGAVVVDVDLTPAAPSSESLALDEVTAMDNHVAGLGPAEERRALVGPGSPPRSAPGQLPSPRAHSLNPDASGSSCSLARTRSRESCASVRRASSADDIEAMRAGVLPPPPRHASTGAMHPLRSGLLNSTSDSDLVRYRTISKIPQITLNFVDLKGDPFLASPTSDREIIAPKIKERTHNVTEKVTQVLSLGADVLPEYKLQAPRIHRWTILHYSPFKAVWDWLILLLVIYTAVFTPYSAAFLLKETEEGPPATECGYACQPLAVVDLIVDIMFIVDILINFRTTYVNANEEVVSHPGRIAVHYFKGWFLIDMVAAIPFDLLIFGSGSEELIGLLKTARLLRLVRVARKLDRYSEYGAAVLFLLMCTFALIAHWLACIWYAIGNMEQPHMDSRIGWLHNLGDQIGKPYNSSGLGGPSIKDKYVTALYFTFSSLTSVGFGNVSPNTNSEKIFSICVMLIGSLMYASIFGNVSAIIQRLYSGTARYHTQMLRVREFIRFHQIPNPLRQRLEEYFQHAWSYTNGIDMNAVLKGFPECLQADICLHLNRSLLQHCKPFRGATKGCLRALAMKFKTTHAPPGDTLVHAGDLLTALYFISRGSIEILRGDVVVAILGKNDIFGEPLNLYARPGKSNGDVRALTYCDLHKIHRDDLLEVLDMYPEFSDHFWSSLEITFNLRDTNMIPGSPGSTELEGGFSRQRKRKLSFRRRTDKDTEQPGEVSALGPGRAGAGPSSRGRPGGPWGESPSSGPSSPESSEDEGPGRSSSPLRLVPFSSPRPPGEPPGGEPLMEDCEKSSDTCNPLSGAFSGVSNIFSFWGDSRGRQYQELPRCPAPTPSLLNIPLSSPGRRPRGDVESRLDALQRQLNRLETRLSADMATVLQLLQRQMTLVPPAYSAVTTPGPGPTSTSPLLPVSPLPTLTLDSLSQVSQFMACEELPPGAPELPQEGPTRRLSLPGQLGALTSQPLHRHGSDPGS
compound,measurement,setting,value
O=C(OC(C(F)(F)F)C(F)(F)F)N1CCN(Cc2ccc(C(F)(F)F)cc2N2CCCC2)CC1 [ELCUBRAGISTAT],inhibition,[1],Active
same,inhibition,Canis lupus familiaris,Active
same,bioavailability,[2],64%
same,Tmax,[3],1 h
same,clearance,[4],6.3 mL/min/kg
same,Vd,[5],1.2 L/kg
same,bioavailability,[6],57%
same,IC20,hERG (KCNH2),7 µM
same,ED50,Mus musculus [7],1.4 mg/kg
same,inhibition,Mus musculus [7],Dose-dependent effect
same,ED50,Mus musculus [8],32 mg/kg
same,inhibition,Mus musculus [9],Active
same,inhibition,Rattus norvegicus [10],Dose-dependent effect
same,Activity,Rattus norvegicus [11],Active
same,Activity,Rattus norvegicus [12],Active
same,inhibition (INH),[13],Not Active
same,inhibition (INH),[14],Not Active
same,Cmax,[15],777 nM
